# Reference: ChEMBL document CHEMBL1134563, “Synthesis, mechanism of action, and antiviral activity of a new series of covalent mechanism-based inhibitors of S-adenosyl-L-homocysteine hydrolase” (J Med Chem, 2001)
# Columns and labels:
# E6SM [1] = assay: Effective concentration required to inhibit Herpes simplex virus-1 (HSV-1) induced cytopathicity by 50% in E6SM cell lines; type: functional, cell-based; settings: Homo sapiens
# Vero [2] = assay: Effective concentration required to inhibit reovirus-induced cytopathicity by 50% in Vero cell lines; type: functional, cell-based; settings: Chlorocebus sabaeus
# E6SM [3] = assay: Effective concentration required to inhibit Herpes simplex virus-2 (HSV-2) induced cytopathicity by 50% in E6SM cell lines; type: functional, cell-based; settings: Homo sapiens
# HeLa [4] = assay: Effective concentration required to inhibit vesicular stomatitis virus (VSV)-induced cytopathicity by 50% in HeLa cell lines; type: functional, cell-based; settings: Homo sapiens
# E6SM [5] = assay: Effective concentration required to inhibit Herpes simplex virus-1(HSV-1) / […] kinase deficient (TK-)B2006 / VMW1837 induced cytopathicity by 50% in E6SM cell lines; type: functional, cell-based; settings: Homo sapiens
# Vero [6] = assay: Effective concentration required to inhibit PuntaToro virus-induced cytopathicity by 50% in Vero cell lines; type: functional, cell-based; settings: Chlorocebus sabaeus
# HeLa [7] = assay: Minimum inhibitory concentration required to elicit microscopically visible cell morphology in HeLa cell lines; type: functional; settings: Homo sapiens
# Vero [8] = assay: Effective concentration required to inhibit parainfluenza-3 virus-induced cytopathicity by 50% in Vero cell lines; type: functional, cell-based; settings: Chlorocebus sabaeus
# E6SM [9] = assay: Effective concentration required to inhibit Vaccinia virus-induced cytopathicity by 50% in E6SM cell lines; type: functional, cell-based; settings: Homo sapiens
# E6SM [10] = assay: Minimum inhibitory concentration required to elicit microscopically visible cell morphology in E6SM cell lines; type: functional; settings: Homo sapiens
# Vero [11] = assay: Effective concentration required to inhibit respiratory synaptial (RSV) virus-induced cytopathicity by 50% in Vero cell lines; type: functional, cell-based; settings: Chlorocebus sabaeus
# E6SM [12] = assay: Effective concentration required to inhibit vesicular stomatitis virus(VSV) -induced cytopathicity by 50% in E6SM cell lines; type: functional, cell-based; settings: Homo sapiens
# HeLa [13] = assay: Effective concentration required to inhibit respiratory synaptial(RSV) virus-induced cytopathicity by 50% in HeLa cell lines; type: functional, cell-based; settings: Homo sapiens
# HeLa [14] = assay: Effective concentration required to inhibit Coxsackie virus B4-induced cytopathicity by 50% in HeLa cell lines; type: functional, cell-based; settings: Homo sapiens
# Vero [15] = assay: Effective concentration required to inhibit Tacaribe virus-induced cytopathicity by 50% Vero cell lines; type: functional, cell-based; settings: Chlorocebus sabaeus
# Adenosylhomocysteinase [16] = target: T1, Adenosylhomocysteinase (Homo sapiens, UniProt P23526); assay: Inhibition of purified recombinant human placental S-adenosyl-homocysteine hydrolase
# Summary of the method: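 Enzyme preincubated at 37 °C in assay buffer with inactivator (5-40 µM). Residual activity was read over time in the synthetic direction from the formation of [8-14C]-AdoHcy, using 10 µM [8-14C]-Ado, 5 mM D,L-Hcy, 20 mM potassium phosphate pH 7.5, 1 mg/mL BSA and 1 mM EDTA, 10 min at 37 °C. Reaction stopped with HCl; Ado/AdoHcy separated on Cellex P.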
# Target sequence in this assay (P23526 whole entry): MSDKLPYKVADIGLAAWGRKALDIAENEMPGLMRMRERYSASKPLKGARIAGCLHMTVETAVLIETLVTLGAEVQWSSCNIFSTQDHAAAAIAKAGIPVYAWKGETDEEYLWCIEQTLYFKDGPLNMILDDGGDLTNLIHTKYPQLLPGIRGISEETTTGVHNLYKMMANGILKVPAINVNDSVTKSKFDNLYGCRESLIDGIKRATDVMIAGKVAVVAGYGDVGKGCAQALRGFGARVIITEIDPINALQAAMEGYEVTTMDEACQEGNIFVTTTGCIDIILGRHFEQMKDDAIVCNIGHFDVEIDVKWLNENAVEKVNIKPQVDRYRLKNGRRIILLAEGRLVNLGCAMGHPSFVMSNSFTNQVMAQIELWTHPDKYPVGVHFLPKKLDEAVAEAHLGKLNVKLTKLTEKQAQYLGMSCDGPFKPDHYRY
# HEL [17] = assay: Effective concentration required to inhibit thymidine kinase (TK+) Varicella-Zoster virus-induced cytopathicity by 50% in OKA strain HEL cell lines; type: functional, cell-based; settings: Homo sapiens
# Adenosylhomocysteinase [18] = target: T1, Adenosylhomocysteinase
# Target sequence in this assay (P23526 2-432 limits assumed): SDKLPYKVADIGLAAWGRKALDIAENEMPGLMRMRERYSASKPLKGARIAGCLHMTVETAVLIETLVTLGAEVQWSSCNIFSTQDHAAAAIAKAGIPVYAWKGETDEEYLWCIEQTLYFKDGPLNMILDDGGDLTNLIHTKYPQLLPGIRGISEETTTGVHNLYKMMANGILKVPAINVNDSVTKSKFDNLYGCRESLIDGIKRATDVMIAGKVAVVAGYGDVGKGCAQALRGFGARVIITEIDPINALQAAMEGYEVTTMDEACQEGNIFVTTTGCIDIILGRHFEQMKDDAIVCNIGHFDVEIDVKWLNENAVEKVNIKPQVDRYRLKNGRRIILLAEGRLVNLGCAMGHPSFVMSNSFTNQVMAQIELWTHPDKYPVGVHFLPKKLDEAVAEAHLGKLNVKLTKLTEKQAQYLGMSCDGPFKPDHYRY
# HEL [19] = assay: Effective concentration required to inhibit Thymidine kinase deficient (TK-) Varicella-Zoster virus-induced cytopathicity by 50% in 07/01 strain HEL cell lines; type: functional, cell-based; settings: Homo sapiens
# Vero [20] = assay: Effective concentration required to inhibit Junin virus-induced cytopathicity by 50% in Vero cell lines; type: functional, cell-based; settings: Chlorocebus sabaeus
# HEL [21] = assay: Effective concentration required to inhibit Thymidine kinase deficient (TK-) Varicella-Zoster virus-induced cytopathicity by 50% in YS/R strain HEL cell lines; type: functional, cell-based; settings: Homo sapiens
# HEL [22] = assay: Effective concentration required to inhibit cytomegalo virus(CMV) -induced cytopathicity by 50% in AD-169 strain HEL cell lines; type: functional, cell-based; settings: Homo sapiens
# HEL [23] = assay: Effective concentration required to inhibit cytomegalo virus-induced cytopathicity by 50% in Davis-169 strain HEL cell lines; type: functional, cell-based; settings: Homo sapiens
# Vero [24] = assay: Effective concentration required to inhibit Sindbis virus-induced cytopathicity by 50% in Vero cell lines; type: functional, cell-based; settings: Chlorocebus sabaeus
# HEL [25] = assay: Effective concentration required to inhibit thymidine kinase (TK+) Varicella-Zoster virus-induced cytopathicity by 50% in YS strain HEL cell lines; type: functional, cell-based; settings: Homo sapiens
# Adenosylhomocysteinase [26] = target: T1, Adenosylhomocysteinase; remark: listed apart in the source
# Target sequence in this assay (P23526 2-432 limits assumed): as above
# [27] = half life of enzyme inactivation at 15 uM; type: functional
# Summary of the method: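 Recombinant human placental AdoHcy hydrolase was preincubated with inhibitor (5-40 µM range) in assay buffer at 37 °C. Residual activity was read at set times in the synthetic direction: [8-14C]-AdoHcy formation from 10 µM [8-14C]-Ado plus 5 mM D,L-Hcy, in 20 mM K phosphate pH 7.5, 1 mg/mL BSA, 1 mM EDTA, for 10 min at 37 °C. HCl stopped the reaction, and products were separated on Cellex P.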
# Adenosylhomocysteinase [28] = target: T1, Adenosylhomocysteinase; remark: listed apart in the source
# Target sequence in this assay (P23526 2-432 limits assumed): as above
# HEL [29] = assay: Minimum inhibitory concentration required to elicit microscopically visible cell morphology in HEL cell lines; type: functional; settings: Homo sapiens
# HEL [30] = assay: Effective concentration required to inhibit cytomegalo virus-induced cytopathicity by 50% in AD-169 strain HEL cell lines; type: functional, cell-based; settings: Homo sapiens
# Vero [31] = assay: Minimum inhibitory concentration required to elicit microscopically visible cell morphology in Vero cell lines; type: functional; settings: Chlorocebus sabaeus
# Vero [32] = assay: Effective concentration required to inhibit Punta Toro virus-induced cytopathicity by 50% in Vero cell lines; type: functional, cell-based; settings: Chlorocebus sabaeus
# HeLa [33] = assay: Effective concentration required to inhibit respiratory synaptial (RSV) virus-induced cytopathicity by 50% in HeLa cell lines; type: functional, cell-based; settings: Homo sapiens
Compound,EC50 (E6SM [1]) [µM],EC50 (Vero [2]) [µM],EC50 (E6SM [3]) [µM],EC50 (HeLa [4]) [µM],EC50 (E6SM [5]) [µM],EC50 (Vero [6]) [µM],MIC (HeLa [7]) [µM],EC50 (Vero [8]) [µM],EC50 (E6SM [9]) [µM],MIC (E6SM [10]) [µM],EC50 (Vero [11]) [mM],EC50 (E6SM [12]) [µM],EC50 (HeLa [13]) [µM],EC50 (HeLa [14]) [µM],EC50 (HEL [17]) [µM],EC50 (HEL [19]) [µM],EC50 (HEL [21]) [µM],EC50 (HEL [23]) [µM],EC50 (HEL [25]) [µM],MIC (HEL [29]) [µM],also measured
NC(=O)c1ncn([C@@H]2O[C@H](CO)[C@@H](O)[C@H]2O)n1 [RIBAVIRIN],320,40,320,1000,0.005,40,> 1600,196,65,> 1600,> 1.6,40,1.5,> 320,–,–,–,–,–,–,–
C#CCSC[C@H]1OC(n2cnc3c(N)ncnc32)[C@H](O)[C@@H]1O (stereo partly drawn),> 250,> 120,> 250,> 250,> 250,> 120,1240,> 120,> 250,1240,> 0.25,> 250,> 250,> 120,> 200,154,126,> 200,> 200,> 200,EC50 (Vero [15]): > 200 µM; Ki (Adenosylhomocysteinase [16]): 45 µM; K inact (Adenosylhomocysteinase [18]): 0.0074 min⁻¹; EC50 (Vero [20]): > 200 µM; EC50 (HEL [22]): > 200 µM; EC50 (Vero [24]): > 40 µM; NADH content (Adenosylhomocysteinase [26]): 1; T1/2 [27]: 19 min; NAD+ content (Adenosylhomocysteinase [28]): 0
C=C=CSC[C@H]1OC(n2cnc3c(N)ncnc32)[C@H](O)[C@@H]1O (stereo partly drawn),250,> 380,> 250,> 250,150,> 620,1240,> 620,1.9,1240,> 0.25,> 250,> 250,> 600,> 200,87,> 200,> 200,> 200,> 200,EC50 (Vero [15]): > 200 µM; Ki (Adenosylhomocysteinase [16]): 16 µM; K inact (Adenosylhomocysteinase [18]): 0.12 min⁻¹; EC50 (Vero [20]): > 200 µM; EC50 (HEL [30]): > 200 µM; EC50 (Vero [24]): > 200 µM; NADH content (Adenosylhomocysteinase [26]): 0.3; T1/2 [27]: 7 min; NAD+ content (Adenosylhomocysteinase [28]): 0.7
Nc1ncnc2c1ncn2C[C@H](O)CO [(S)-DHPA],–,45,–,230,–,–,> 2000,230,–,–,> 2,–,–,230,–,–,–,–,–,–,MIC (Vero [31]): > 2000 µM; EC50 (Vero [32]): > 2 mM; EC50 (HeLa [33]): 2 mM
CC#CSC[C@H]1OC(n2cnc3c(N)ncnc32)[C@H](O)[C@@H]1O (stereo partly drawn),250,> 120,620,> 1240,> 250,> 120,> 1240,> 120,49,1240,> 1.24,> 250,> 250,> 120,> 200,200,200,> 200,> 200,> 200,EC50 (Vero [15]): > 200 µM; Ki (Adenosylhomocysteinase [16]): 16 µM; K inact (Adenosylhomocysteinase [18]): 0.062 min⁻¹; EC50 (Vero [20]): > 200 µM; EC50 (HEL [30]): > 200 µM; EC50 (Vero [24]): > 40 µM; NADH content (Adenosylhomocysteinase [26]): 0.32; T1/2 [27]: 7 min; NAD+ content (Adenosylhomocysteinase [28]): 0.68
Nc1nc2c(ncn2COCCO)c(=O)[nH]1 [ACYCLOVIR],–,–,–,–,–,–,–,–,–,–,–,–,–,–,4.53,41,63,–,4.09,> 150,–
Nc1nc2c(ncn2COC(CO)CO)c(=O)[nH]1 [GANCICLOVIR],0.0012,–,0.0012,> 100,–,–,–,–,> 100,> 1600,–,–,–,–,–,–,–,11.8,–,> 150,EC50 (HEL [30]): 7.8 µM
